Assay results from different studies.
pIC50: −log10 of the molar value.
Cell line: A549
Effect on: cell growth or viability

| SMILES | assay | conditions | endpoint | result |
| --- | --- | --- | --- | --- |
| Cc1cccc(NC(=O)Nc2ccc(-c3ccc4ncn(Cc5ccccc5)c(=O)c4c3)cn2)c1 | CCK-8 | 72 h | pIC50 | < 5.00 |
| O=C(Nc1cccc(-c2cn(Cc3ccc(Br)cc3)nn2)c1)Nc1ccccc1Br | CCK-8 | 20 µM, 72 h | viability | 130% |
| N#CSCCCCOc1ccc2c(-c3ccccc3)cc(=O)oc2c1 | SRB | – | GI50 | 36 µM |
| COc1ccc(NC(=O)Nc2cccc(-c3cn(Cc4cccc(Cl)c4)nn3)c2)cc1 | CCK-8 | 50 µM, 72 h | viability | 237% |
| CCC(=O)NCc1ccc(-c2cnc(C3CN(C(=O)c4cnc(NC(=O)[C@@H]5CC(C)(C)CN5)s4)C3)s2)c2ccccc12 | – | 14 days | GI50 | > 3 µM |
| CCCCCCCCCCCCCCCCCCOc1ccccc1CC(=O)OCC[N+](CC)(CC)CC | SRB | 10 µM | inhibition | 70.7% |
| O=C(NCc1cn(Cc2ccc(Cl)cc2)nn1)Nc1ccc(Cl)cc1 | CCK-8 | 50 µM, 72 h | viability | 67.6% |
| CCCCn1cnc2ccc(-c3ccc(NC(=O)Nc4ccc(OC(F)(F)F)cc4)nc3)cc2c1=O | CCK-8 | 72 h | pIC50 | < 5.00 |
| COc1ccc(NC(=O)NCc2cn(Cc3ccc(Br)cc3)nn2)cc1 | CCK-8 | 20 µM, 72 h | viability | 102% |
| O=C(NCc1cn(Cc2ccc(Br)cc2)nn1)Nc1ccccc1Br | CCK-8 | 50 µM, 72 h | viability | 91.5% |
| COc1ccc(NC(=O)NCc2cn(Cc3ccc(C)cc3)nn2)cc1 | CCK-8 | 50 µM, 72 h | viability | 71.5% |
| COc1ccc2oc(-c3ccc4nc(N)oc4c3)c/c(=N\c3ccccc3NC(=O)CCN)c2c1 | CCK-8 | 1 µM | inhibition | 39.1% |
| O=C(Nc1ccc(Cl)cc1)Nc1cccc(-c2cn(Cc3cccc(Cl)c3)nn2)c1 | CCK-8 | 20 µM, 72 h | viability | 115% |
| CCCCn1cnc2ccc(-c3ccc(NC(=O)CCC)nc3)cc2c1=O | CCK-8 | 72 h | pIC50 | 5.50 |
| O=C(Nc1ccccc1/N=c1\cc(-c2ccc3c(c2)OCO3)oc2ccccc12)N1CCOCC1 | CCK-8 | 1 µM | inhibition | 13.8% |
| O=C(Nc1ccc(Cl)cc1)Nc1ccc(-c2cn(Cc3cccc(Cl)c3)nn2)cc1 | CCK-8 | 50 µM, 72 h | viability | 73.2% |
| COc1ccc(NC(=O)Nc2ccc(-c3cn(Cc4ccc(Cl)cc4)nn3)cc2)cc1 | CCK-8 | 50 µM, 72 h | viability | 98.3% |
| CCCCn1cnc2ccc(-c3ccc(NC(=O)C4CCC4)nc3)cc2c1=O | CCK-8 | 72 h | pIC50 | 5.41 |
| NCCC(=O)Nc1ccccc1/N=c1\cc(-c2ccc3oc(N)nc3c2)oc2ccccc12 | CCK-8 | 1 µM | inhibition | 14.5% |
| COc1ccc(NC(=O)Nc2cccc(-c3cn(Cc4ccc(Br)cc4)nn3)c2)cc1 | CCK-8 | 20 µM, 72 h | viability | 152% |
| O=C(NCc1cn(Cc2ccc(Cl)cc2)nn1)Nc1ccccc1Br | CCK-8 | 50 µM, 72 h | viability | 86.1% |

| SMILES | assay | conditions | endpoint | result |
| --- | --- | --- | --- | --- |
| CCCCCCCCCCCCCCCCCCOc1ccc(CC(=O)OCCC[N+](C)(C)C)cc1 | SRB | 10 µM | inhibition | 21.9% |
| CCCCCC(=O)Nc1ccc(-c2ccc3ncn(CC4CC4)c(=O)c3c2)cn1 | CCK-8 | 72 h | pIC50 | 6.60 |
| NCCC(=O)Nc1ccccc1/N=c1\cc(-c2ccc3nc(N)oc3c2)oc2cc(O)ccc12 | CCK-8 | 1 µM | inhibition | 23.2% |
| CCCCCCCCCCCCCCCCCCOc1ccccc1CC(=O)OCC[N+]1(C)CCCC1 | SRB | 10 µM | inhibition | 77% |
| CCCCC(=O)Nc1ccc(-c2ccc3ncn(CCC)c(=O)c3c2)c(F)n1 | CCK-8 | 72 h | pIC50 | < 5.00 |
| Cc1c(Cl)c(=O)oc2cc(OCCCCSC#N)ccc12 | SRB | – | GI50 | 13 µM |
| COc1ccc(NC(=O)Nc2ccc(-c3cn(Cc4cccc(Cl)c4)nn3)cc2)cc1 | CCK-8 | 20 µM, 72 h | viability | 102% |
| O=C(NCc1cn(Cc2cccc(Cl)c2)nn1)Nc1ccc(Cl)cc1 | CCK-8 | 50 µM, 72 h | viability | 79.5% |
| COc1ccc2/c(=N/c3ccccc3NC(=O)N3CCOCC3)cc(-c3ccc4c(c3)OCCO4)oc2c1 | CCK-8 | 1 µM | inhibition | 2.09% |
| CCCCCCCCCCCCCCCCCCOc1cccc(CC(=O)OCC[N+](CC)(CC)CC)c1 | SRB | 10 µM | inhibition | 40% |
| COc1ccc(NC(=O)Nc2cccc(-c3cn(Cc4ccc(C)cc4)nn3)c2)cc1 | CCK-8 | 20 µM, 72 h | viability | 146% |
| CCCCCCCCCCCCCCCCCCOCC(COP(=O)([O-])OCC[N+](C)(C)C)OC (centres unmarked) | SRB | 10 µM | inhibition | 2.5% |
| Cc1ccc(C(=O)Nc2ccc(-c3ccc4ncn(Cc5ccccc5)c(=O)c4c3)cn2)cc1 | CCK-8 | 72 h | pIC50 | < 5.00 |
| COc1ccc(NC(=O)Nc2ccc(-c3cn(Cc4ccc(Br)cc4)nn3)cc2)cc1 | CCK-8 | 20 µM, 72 h | viability | 102% |
| COc1ccc2/c(=N/c3ccccc3NC(=O)[C@@H](N)C(C)(C)C)cc(-c3ccc4c(c3)OCCO4)oc2c1 | CCK-8 | 1 µM | inhibition | 6.77% |
| CCCCCC(=O)Nc1ccc(-c2ccc3ncn(CCCC)c(=O)c3c2)cn1 | CCK-8 | 72 h | pIC50 | 5.87 |
| O=C(Nc1ccccc1/N=c1\cc(-c2ccc3c(c2)OCCO3)oc2cc(F)ccc12)N1CCOCC1 | CCK-8 | 1 µM | inhibition | -4.17% |
| O=C(Nc1cccc(-c2cn(Cc3ccc(Cl)cc3)nn2)c1)Nc1ccccc1Br | CCK-8 | 50 µM, 72 h | viability | 149% |
| CCCCCCCCCCCCCCCCCCOc1ccc(CC(=O)OCC[N+](C)(C)C)cc1 | SRB | 10 µM | inhibition | 5.41% |
| COCCC(=O)Nc1ccccc1/N=c1\cc(-c2ccc3nc(N)oc3c2)oc2ccccc12 | CCK-8 | 1 µM | inhibition | -0.65% |
